This passage reports EC50 and mortality results from ChEMBL document CHEMBL3045963, “Synthesis of nalidixic acid based hydrazones as novel pesticides” (2010).

In brackets after ≈: the same amount, converted by molar mass.

Assay type in all cases: functional
One assay has as its system Fusarium oxysporum. Kind of assay: Fungicidal activity against Fusarium oxysporum by poisoned food technique. The note with it: read-out: ED50 (the source's name).
For a further assay, the system named is Rhizoctonia solani. Kind of assay: Fungicidal activity against Rhizoctonia solani by poisoned food technique. The note with it: read-out: ED50 (the source's name).
In another assay the test system is Alternaria porri. Kind of assay: Fungicidal activity against Alternaria porri by poisoned food technique. The note with it: read-out: ED50 (the source's name).
In assay [1] the test system is Spodoptera litura. Kind of assay: Insecticidal activity against third-instar larval stage of prestarved Spodoptera litura in castor leaf assessed as mortality at 0.1% treated for 2 secs before larval infestation measured after 24 hr by feeding method. Summed up:
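Castor leaf is dipped 2 s in 0.1% compound solution, air-dried, and placed on moist filter paper in 9 cm Petri plates. Larvae starved 4 h beforehand are released singly, one per plate. Thirty replicates per treatment, solvent control. Mortality is scored after 24 h.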

A further assay has as its system Athelia rolfsii. The experiment in a line: Fungicidal activity against Athelia rolfsii by poisoned food technique. The note with it: Agroathelia rolfsii; read-out: ED50 (the source's name).
The subject of another assay is Macrophomina phaseolina. The experiment in a line: Fungicidal activity against Rhizoctonia bataticola by poisoned food technique. Conditions: read-out: ED50 (the source's name).
The test system of assay [2] is Spodoptera litura. Kind of assay: Insecticidal activity against third-instar larval stage of Spodoptera litura assessed as mortality at 0.1% applied topically on the ventral side of the larvae measured after 24 hr by contact method. A digest of the protocol:
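Field-collected larvae are reared in the lab at 27 ± 1 °C and 70% RH. Two microliters of a 0.1% dichloromethane solution is applied to the ventral side. Ten treated larvae are kept per glass bottle and fed fresh castor leaves. Mortality is recorded at 24 h. Triplicate, solvent control.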

Another assay has as its system Callosobruchus maculatus. The experiment in a line: Insecticidal activity against adult Callosobruchus maculatus assessed as mortality at 0.1% at 27 +/-1 degC after 24 hr by contact based film residue method. A digest of the protocol: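 Lab-reared adults, 2-5 days old, exposed to a dry film: 1 mL of 0.1% compound solution in dichloromethane is swirled in a 90 mm Petri plate and dried 3-5 min. Ten adults per plate are held at 27 ± 1 °C and 70% RH. Mortality is scored at 24 h, with no response to touch counted as dead. Triplicates, solvent control, malathion reference.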

What is called mortality is the percentage killed.

Turning to `CCn1cc(C(=O)N/N=C/c2cccc3ccccc23)c(=O)c2ccc(C)nc21`, the EC50 with Fusarium oxysporum is 134 µg/mL (≈ 350 µM); in the assay on Rhizoctonia solani it was 226 µg/mL (≈ 589 µM); with Alternaria porri it was 115 µg/mL (≈ 300 µM); in the assay with Athelia rolfsii, 259 µg/mL (≈ 674 µM); in the assay with Macrophomina phaseolina, 316 µg/mL (≈ 821 µM). Besides, the mortality in the assay with Spodoptera litura [1] is recorded as 90%; in the assay on Spodoptera litura [2], 10%; in the assay with Callosobruchus maculatus, 0%.
For `C/C=C/C=N/NC(=O)c1cn(CC)c2nc(C)ccc2c1=O`, the EC50 turned out to be 95.4 µg/mL (≈ 320 µM) with Fusarium oxysporum; 248 µg/mL (≈ 830 µM) in the assay with Rhizoctonia solani; 89.8 µg/mL (≈ 301 µM) in the assay on Alternaria porri; 204 µg/mL (≈ 683 µM) in the assay on Athelia rolfsii; 324 µg/mL (≈ 1090 µM) in the assay on Macrophomina phaseolina. Moreover, the mortality with Spodoptera litura [1] turned out to be 60%; with Callosobruchus maculatus, 0%.
On to `CCn1cc(C(=O)N/N=C/c2ccccc2C)c(=O)c2ccc(C)nc21`, for which the EC50 in the assay on Fusarium oxysporum turned out to be 129 µg/mL (≈ 369 µM); in the assay on Rhizoctonia solani, 408 µg/mL (≈ 1170 µM); in the assay with Alternaria porri, 109 µg/mL (≈ 313 µM); in the assay with Athelia rolfsii it was 346 µg/mL (≈ 993 µM); in the assay with Macrophomina phaseolina, 533 µg/mL (≈ 1530 µM). Besides, the mortality with Spodoptera litura [1] worked out at 0%; with Callosobruchus maculatus, 10%.
Turning to `CCn1cc(C(=O)N/N=C/c2cccc(C)c2)c(=O)c2ccc(C)nc21`, the EC50 was found to be 103 µg/mL (≈ 296 µM) in the assay with Fusarium oxysporum; 301 µg/mL (≈ 865 µM) in the assay with Rhizoctonia solani; 66.9 µg/mL (≈ 192 µM) in the assay on Alternaria porri; 298 µg/mL (≈ 854 µM) in the assay with Athelia rolfsii; 322 µg/mL (≈ 924 µM) in the assay with Macrophomina phaseolina. The mortality in the assay with Spodoptera litura [1] is 80%; in the assay on Callosobruchus maculatus, 60%.
Regarding `CCn1cc(C(=O)N/N=C/c2ccc(C(C)C)cc2)c(=O)c2ccc(C)nc21`, the EC50 was 277 µg/mL (≈ 736 µM) with Fusarium oxysporum; 252 µg/mL (≈ 671 µM) in the assay on Rhizoctonia solani; 124 µg/mL (≈ 331 µM) in the assay on Alternaria porri; 464 µg/mL (≈ 1230 µM) in the assay with Athelia rolfsii; 453 µg/mL (≈ 1200 µM) with Macrophomina phaseolina. Besides, the mortality is 10% in the assay on Spodoptera litura [1] and 20% in the assay with Callosobruchus maculatus.
Take `CCn1cc(C(=O)N/N=C/c2ccc(Cl)cc2Cl)c(=O)c2ccc(C)nc21`: the EC50 was found to be 121 µg/mL (≈ 300 µM) in the assay with Fusarium oxysporum; 354 µg/mL (≈ 877 µM) in the assay with Rhizoctonia solani; 119 µg/mL (≈ 296 µM) with Alternaria porri; 541 µg/mL (≈ 1340 µM) in the assay on Athelia rolfsii; 495 µg/mL (≈ 1230 µM) in the assay with Macrophomina phaseolina. Moreover, the mortality is 100% with Spodoptera litura [1] and 40% in the assay with Callosobruchus maculatus.
As to `CCn1cc(C(=O)N/N=C/c2c(Cl)cccc2Cl)c(=O)c2ccc(C)nc21`, the EC50 in the assay with Fusarium oxysporum stood at 114 µg/mL (≈ 283 µM); in the assay with Rhizoctonia solani, 298 µg/mL (≈ 738 µM); with Alternaria porri, 87.2 µg/mL (≈ 216 µM); in the assay with Athelia rolfsii, 282 µg/mL (≈ 701 µM); in the assay with Macrophomina phaseolina it was 255 µg/mL (≈ 633 µM). Moreover, the mortality in the assay with Spodoptera litura [1] was found to be 100%; with Spodoptera litura [2] it was 10%; with Callosobruchus maculatus, 30%.
Take `CCn1cc(C(=O)N/N=C/c2ccc(O)cc2O)c(=O)c2ccc(C)nc21`: the EC50 amounted to 196 µg/mL (≈ 536 µM) with Fusarium oxysporum; 342 µg/mL (≈ 932 µM) in the assay with Rhizoctonia solani; 144 µg/mL (≈ 392 µM) with Alternaria porri; 397 µg/mL (≈ 1080 µM) in the assay on Athelia rolfsii; 650 µg/mL (≈ 1770 µM) in the assay with Macrophomina phaseolina. Further, the mortality was determined as 40% with Spodoptera litura [1] and 25% in the assay with Callosobruchus maculatus.
As to `CCn1cc(C(=O)N/N=C/c2ccc(OC)cc2OC)c(=O)c2ccc(C)nc21`, the EC50 in the assay with Fusarium oxysporum stood at 176 µg/mL (≈ 447 µM); in the assay with Rhizoctonia solani it was 188 µg/mL (≈ 477 µM); in the assay with Alternaria porri, 131 µg/mL (≈ 332 µM); in the assay with Athelia rolfsii it was 375 µg/mL (≈ 950 µM); with Macrophomina phaseolina, 382 µg/mL (≈ 969 µM). The values for the mortality with Spodoptera litura [1], in the assay on Spodoptera litura [2] and in the assay on Callosobruchus maculatus were 100%, 10% and 12%, respectively.
As for `CCn1cc(C(=O)N/N=C/c2ccc(OC)c(OC)c2)c(=O)c2ccc(C)nc21`, the EC50 in the assay with Fusarium oxysporum was found to be 137 µg/mL (≈ 346 µM); in the assay with Rhizoctonia solani, 172 µg/mL (≈ 435 µM); in the assay with Alternaria porri, 102 µg/mL (≈ 259 µM); with Athelia rolfsii it was 359 µg/mL (≈ 909 µM); with Macrophomina phaseolina, 285 µg/mL (≈ 722 µM). Besides, the mortality amounted to 40% with Spodoptera litura [1] and 10% with Callosobruchus maculatus.
As to `CCn1cc(C(=O)N/N=C/c2ccc(O)c(OC)c2)c(=O)c2ccc(C)nc21`, the EC50 was 377 µg/mL (≈ 991 µM) with Fusarium oxysporum; 317 µg/mL (≈ 833 µM) in the assay on Rhizoctonia solani; 128 µg/mL (≈ 337 µM) in the assay on Alternaria porri; 460 µg/mL (≈ 1210 µM) with Athelia rolfsii; 528 µg/mL (≈ 1390 µM) in the assay with Macrophomina phaseolina. Further, the mortality came to 100% with Spodoptera litura [1], 20% with Spodoptera litura [2] and 20% in the assay on Callosobruchus maculatus.
With `CCOc1cc(/C=N/NC(=O)c2cn(CC)c3nc(C)ccc3c2=O)ccc1O`, the EC50 in the assay on Fusarium oxysporum was found to be 185 µg/mL (≈ 469 µM); in the assay with Rhizoctonia solani, 356 µg/mL (≈ 903 µM); in the assay with Alternaria porri, 92.1 µg/mL (≈ 234 µM); in the assay with Athelia rolfsii, 384 µg/mL (≈ 974 µM); with Macrophomina phaseolina it was 400 µg/mL (≈ 1010 µM). In addition, the mortality was 90% with Spodoptera litura [1], 10% in the assay with Spodoptera litura [2] and 22% in the assay with Callosobruchus maculatus.
In the case of `CCn1cc(C(=O)N/N=C/c2cc(OC)c(OC)c(OC)c2)c(=O)c2ccc(C)nc21`, the EC50 in the assay with Fusarium oxysporum was determined as 102 µg/mL (≈ 241 µM); in the assay with Rhizoctonia solani, 174 µg/mL (≈ 409 µM); in the assay with Alternaria porri, 79.4 µg/mL (≈ 187 µM); in the assay with Athelia rolfsii, 186 µg/mL (≈ 438 µM); in the assay on Macrophomina phaseolina, 201 µg/mL (≈ 474 µM). The results for the mortality with Spodoptera litura [1], in the assay on Spodoptera litura [2] and with Callosobruchus maculatus were 90%, 10% and 10%, respectively.
For the compound `CCn1cc(C(=O)N/N=C/c2ccccn2)c(=O)c2ccc(C)nc21`, the EC50 was determined as 79.1 µg/mL (≈ 236 µM) in the assay with Fusarium oxysporum; 170 µg/mL (≈ 508 µM) with Rhizoctonia solani; 77.3 µg/mL (≈ 230 µM) with Alternaria porri; 198 µg/mL (≈ 590 µM) in the assay on Athelia rolfsii; 372 µg/mL (≈ 1110 µM) with Macrophomina phaseolina. The mortality with Spodoptera litura [1] came out at 100%; in the assay on Callosobruchus maculatus, 10%.
As for `CCn1cc(C(=O)N/N=C/c2ccc(F)cc2)c(=O)c2ccc(C)nc21`, the EC50 in the assay on Fusarium oxysporum was 79.9 µg/mL (≈ 227 µM); with Rhizoctonia solani, 234 µg/mL (≈ 665 µM); in the assay with Alternaria porri it was 64.8 µg/mL (≈ 184 µM); in the assay on Athelia rolfsii, 220 µg/mL (≈ 624 µM); in the assay with Macrophomina phaseolina, 244 µg/mL (≈ 692 µM). The results for the mortality with Spodoptera litura [1] and in the assay with Callosobruchus maculatus were 50% and 10%, respectively.
For `CCn1cc(C(=O)N/N=C/c2cccc(Cl)c2)c(=O)c2ccc(C)nc21`, the EC50 in the assay with Fusarium oxysporum was 132 µg/mL (≈ 358 µM); in the assay with Rhizoctonia solani, 394 µg/mL (≈ 1070 µM); in the assay with Alternaria porri it was 98.8 µg/mL (≈ 268 µM); in the assay with Athelia rolfsii it was 439 µg/mL (≈ 1190 µM); in the assay on Macrophomina phaseolina, 504 µg/mL (≈ 1370 µM). For the same compound, the mortality was determined as 90% in the assay on Spodoptera litura [1] and 10% in the assay with Callosobruchus maculatus.
For the compound `CCn1cc(C(=O)N/N=C/c2ccc(Cl)cc2)c(=O)c2ccc(C)nc21`, the EC50 was 119 µg/mL (≈ 322 µM) with Fusarium oxysporum; 308 µg/mL (≈ 834 µM) with Rhizoctonia solani; 87.2 µg/mL (≈ 236 µM) in the assay with Alternaria porri; 438 µg/mL (≈ 1190 µM) in the assay with Athelia rolfsii; 371 µg/mL (≈ 1000 µM) in the assay with Macrophomina phaseolina. Besides, the values for the mortality with Spodoptera litura [1] and in the assay with Callosobruchus maculatus were 40% and 10%, respectively.
With `CCn1cc(C(=O)N/N=C/c2cccc([N+](=O)[O-])c2)c(=O)c2ccc(C)nc21`, the EC50 with Fusarium oxysporum was 212 µg/mL (≈ 559 µM); in the assay on Rhizoctonia solani it was 245 µg/mL (≈ 645 µM); in the assay with Alternaria porri, 89 µg/mL (≈ 235 µM); in the assay with Athelia rolfsii, 287 µg/mL (≈ 756 µM); in the assay on Macrophomina phaseolina, 272 µg/mL (≈ 716 µM). Moreover, the mortality in the assay on Spodoptera litura [1] is given as 80%; with Callosobruchus maculatus it was 10%.
For the compound `CCn1cc(C(=O)N/N=C/c2cccc(OC)c2)c(=O)c2ccc(C)nc21`, the EC50 came to 63.1 µg/mL (≈ 173 µM) in the assay with Fusarium oxysporum; 157 µg/mL (≈ 432 µM) in the assay with Rhizoctonia solani; 57.6 µg/mL (≈ 158 µM) in the assay with Alternaria porri; 242 µg/mL (≈ 665 µM) in the assay on Athelia rolfsii; 210 µg/mL (≈ 575 µM) in the assay on Macrophomina phaseolina. Also, the mortality in the assay on Spodoptera litura [1] and with Callosobruchus maculatus was 10% each time.
`CC1(C)C(C=C(Cl)Cl)C1C(=O)OC(C#N)c1cccc(Oc2ccccc2)c1` (stereo not drawn) [ALPHA-CYPERMETHRIN]: the mortality with Spodoptera litura [1] is recorded as 100%.
Turning to `CCCCC(O)(Cn1cncn1)c1ccc(Cl)cc1Cl` (stereo not given) [HEXACONAZOLE], the EC50 was 20.6 µg/mL (≈ 65.6 µM) in the assay on Fusarium oxysporum; 18.3 µg/mL (≈ 58.2 µM) with Rhizoctonia solani; 25.5 µg/mL (≈ 81.2 µM) in the assay on Alternaria porri; 13 µg/mL (≈ 41.4 µM) in the assay with Athelia rolfsii; 4.4 µg/mL (≈ 14 µM) in the assay on Macrophomina phaseolina.
